Published values of several laboratories.
Protocols differ between the studies behind these lines.
Target: Beta-adrenergic receptor kinase 1 (GRK2, Homo sapiens, UniProt P25098)
One construct used (P25098 1-689): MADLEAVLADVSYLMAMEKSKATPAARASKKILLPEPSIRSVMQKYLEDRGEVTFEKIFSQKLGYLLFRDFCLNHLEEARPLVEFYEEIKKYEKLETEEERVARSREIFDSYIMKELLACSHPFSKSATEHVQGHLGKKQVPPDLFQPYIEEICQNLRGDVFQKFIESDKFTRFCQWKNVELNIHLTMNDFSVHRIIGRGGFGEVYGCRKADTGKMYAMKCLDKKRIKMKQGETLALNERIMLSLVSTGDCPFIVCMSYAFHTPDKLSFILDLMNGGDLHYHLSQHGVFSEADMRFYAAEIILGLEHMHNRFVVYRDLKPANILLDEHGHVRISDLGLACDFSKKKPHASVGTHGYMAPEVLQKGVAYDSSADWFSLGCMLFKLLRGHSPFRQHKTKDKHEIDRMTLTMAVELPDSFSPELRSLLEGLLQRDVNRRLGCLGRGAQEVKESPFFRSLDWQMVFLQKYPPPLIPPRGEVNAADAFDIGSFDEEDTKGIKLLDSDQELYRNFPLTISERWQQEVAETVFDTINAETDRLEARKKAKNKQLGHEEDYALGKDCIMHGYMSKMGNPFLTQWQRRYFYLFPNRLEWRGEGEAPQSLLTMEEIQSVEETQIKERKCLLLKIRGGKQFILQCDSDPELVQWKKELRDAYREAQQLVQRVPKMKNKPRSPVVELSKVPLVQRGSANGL

CCCS(=O)(=O)Nc1ccc(F)c(C(=O)c2c[nH]c3ncc(-c4ccc(Cl)cc4)cc23)c1F  inhibition (enzyme activity; inhibitor; 1 µM): < 20%
Cc1sc(C(=O)NC2COC2)cc1-n1cc(NC(=O)Nc2c(F)cccc2Cl)cn1  remaining activity (enzyme activity; inhibitor; 10 µM): 106%
Cc1ccc(C(=O)Nc2ccc(CN3CCN(C)CC3)c(C(F)(F)F)c2)cc1C#Cc1cnc2cccnn12  remaining activity (enzyme activity; inhibitor; 23.5 nM): 77%
N[C@H]1CCN(c2nccc(-c3cnn4ncccc34)n2)C1  remaining binding (binding; competition with immobilised ligand; 1 µM): 80%
O=C(O)[C@H]1[C@H](Cn2nnc3ccccc3c2=O)CC[C@@H]1C(=O)c1ccc(OCCC2CCOCC2)cc1  remaining binding (cell-free assay; competition with immobilised ligand; 1 µM): 61%
CC(C)(C)c1nc2c(s1)c1nc(N)ncc1c1ccc(NS(=O)(=O)c3c(F)cccc3F)c(F)c12  remaining activity (enzyme activity; inhibitor; radiometric; 1 µM): 90%
Nc1ncnc2occ(-c3ccc(NC(=O)Nc4cc(C(F)(F)F)ccc4F)cc3)c12  remaining signal (cell-free assay; inhibitor; 20 µM): 81%
c1ccc(CNc2nc(N3CCOc4ccccc43)nc3c2CCCC3)cc1  inhibition (target engagement in cells; inhibitor; chemoproteomics; 20 mM): -6.7%
CCc1ccccc1C(=O)Nc1n[nH]c2c(C)c(F)c(C3C(C#N)=C(C)N(C)C(C)=C3C#N)cc12  remaining binding (cell-free assay; competition with immobilised ligand; 1 µM): 100%
O=C1NC(=O)c2cc(Nc3ccc(F)cc3)c(Nc3ccc(F)cc3)cc21  remaining signal (cell-free assay; 0.5 µM): 104%
O=C(Nc1cccnn1)N1CC(C/C=C/c2cncc(Oc3ccc(C(F)(F)F)cn3)n2)C1  remaining binding (cell-free assay; competition with immobilised ligand; 1 µM): 96%
COc1cc2ncnc(Nc3ccc(Oc4ccccc4)c(C)c3C)c2cc1OC  inhibition (enzyme activity; inhibitor; 1 µM): -2%
O=C(NS(=O)(=O)c1ccc(NCC2CCOCC2)c([N+](=O)[O-])c1)c1ccc(N2CCN(Cc3ccc(C(F)(F)F)cc3-c3ccc(Cl)cc3)CC2)cc1Oc1cnc2[nH]ccc2c1  remaining binding (cell-free assay; competition with immobilised ligand; 1 µM): 91%
COc1cc(Cl)c(C(=O)N[C@@H](CN[C@H]2CC[C@@H](N)CC2)Cc2ccc(C#N)cc2)cc1-c1ccc(CN[C@H](C)c2ccc(C)cc2)o1  remaining activity (enzyme activity; inhibitor; 1 µM): 105%
C[C@H](NC(=O)c1cnc2n1[C@](C)(Cc1ccc(C#N)cc1)C(=O)N2c1cc(Cl)c(F)c(Cl)c1)C(=O)NC1(c2ccccn2)CC1  remaining binding (cell-free assay; competition with immobilised ligand; 1 µM): 100%
COc1cccc2c(NCc3ccccc3)nc(-n3c(N)nc4ccccc43)nc12  inhibition (target engagement in cells; inhibitor; chemoproteomics; 20 mM): -14.5%
